Data from ChEMBL document CHEMBL1152126 (Bioorg Med Chem, 2008).
The source made the active and inactive calls. The calls are words filed in the database; no cut-off is given here.

Key:
[1] = target: Matrix metalloproteinase-14 (Homo sapiens, UniProt P50281); experiment: Inhibition of human recombinant MMP14 catalytic domain by spectrofluorimeter
Method in brief: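 Human recombinant MT1-MMP catalytic domain at 1–2 nM in 50 mM Tris–HCl pH 7.5, 150 mM NaCl, 5 mM CaCl₂ at 25 °C. Inhibitors at 5–7 concentrations preincubated with enzyme for 30 min, then quenched fluorogenic peptide substrate added. Percent inhibition measured in triplicate within a 20–80% inhibition range.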

[2] = target: 72 kDa type IV collagenase (Homo sapiens, UniProt P08253); experiment: Inhibition of human recombinant pro-MMP2 by spectrofluorimeter
Method in brief: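 Pro-MMP-2 activated with […], 37 °C, 2 h. Assay: 1–2 nM enzyme in 50 mM Tris–HCl pH 7.5, 150 mM NaCl, 5 mM CaCl₂, 25 °C; 30 min inhibitor preincubation, then quenched fluorogenic substrate.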

[3] = target: T1, Interstitial collagenase (Homo sapiens, UniProt P03956); experiment: Inhibition of human recombinant pro-MMP1 by spectrofluorimeter
T1 sequence (P03956 whole entry): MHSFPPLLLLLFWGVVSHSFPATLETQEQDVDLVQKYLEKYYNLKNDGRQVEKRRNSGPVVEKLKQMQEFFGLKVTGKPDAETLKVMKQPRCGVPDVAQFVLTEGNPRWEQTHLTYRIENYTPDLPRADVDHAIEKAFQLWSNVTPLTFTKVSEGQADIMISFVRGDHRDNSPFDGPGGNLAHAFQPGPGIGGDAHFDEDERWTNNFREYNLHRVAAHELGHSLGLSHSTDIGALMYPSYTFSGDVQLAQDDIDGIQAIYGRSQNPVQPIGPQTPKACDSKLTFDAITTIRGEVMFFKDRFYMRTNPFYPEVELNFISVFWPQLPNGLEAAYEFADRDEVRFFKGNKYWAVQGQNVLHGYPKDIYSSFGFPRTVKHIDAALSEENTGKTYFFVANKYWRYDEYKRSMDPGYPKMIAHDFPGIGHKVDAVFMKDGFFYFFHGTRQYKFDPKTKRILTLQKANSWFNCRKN

[4] = target: T2, Matrilysin (Homo sapiens, UniProt P09237); experiment: Inhibition of human recombinant pro-MMP7 by spectrofluorimeter
T2 sequence (P09237 whole entry): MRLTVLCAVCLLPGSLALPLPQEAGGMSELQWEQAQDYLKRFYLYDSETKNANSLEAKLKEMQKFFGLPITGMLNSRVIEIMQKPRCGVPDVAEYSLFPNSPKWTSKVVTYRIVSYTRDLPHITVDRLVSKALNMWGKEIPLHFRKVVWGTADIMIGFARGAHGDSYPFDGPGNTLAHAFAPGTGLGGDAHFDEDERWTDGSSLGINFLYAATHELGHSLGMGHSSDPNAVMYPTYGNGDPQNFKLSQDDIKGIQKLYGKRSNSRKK
Method in brief: (§1)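 Pro-enzymes (human recombinant) freshly activated with […] at 37 °C for 2 h. Activated MMP at 1–2 nM in 50 mM Tris–HCl pH 7.5, 150 mM NaCl, 5 mM CaCl₂ at 25 °C, preincubated 30 min with inhibitor before quenched fluorogenic substrate. Percent inhibition from triplicates at 5–7 concentrations within the 20–80% range.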

[5] = target: Matrix metalloproteinase-9 (Homo sapiens, UniProt P14780); experiment: Inhibition of human recombinant pro-MMP9 by spectrofluorimeter; method in brief: as §1
[6] = target: Stromelysin-1 (Homo sapiens, UniProt P08254); experiment: Inhibition of human recombinant MMP3 catalytic domain by spectrofluorimeter
Method in brief: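 MMP-3 human recombinant catalytic domain (1–2 nM) was assayed in 50 mM Tris–HCl pH 7.5, 5 mM CaCl₂, […] at 25 °C. Enzyme and inhibitor were preincubated for 30 min before quenched fluorogenic substrate was added. Triplicate percent inhibition was taken at 5–7 inhibitor concentrations spanning 20–80% inhibition.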

[7] = species on record: Homo sapiens; experiment: Selectivity ratio of IC50 for human recombinant pro-MMP2 to IC50 for human recombinant pro-MMP1

Chain of 72 kDa type IV collagenase (P08253 whole entry): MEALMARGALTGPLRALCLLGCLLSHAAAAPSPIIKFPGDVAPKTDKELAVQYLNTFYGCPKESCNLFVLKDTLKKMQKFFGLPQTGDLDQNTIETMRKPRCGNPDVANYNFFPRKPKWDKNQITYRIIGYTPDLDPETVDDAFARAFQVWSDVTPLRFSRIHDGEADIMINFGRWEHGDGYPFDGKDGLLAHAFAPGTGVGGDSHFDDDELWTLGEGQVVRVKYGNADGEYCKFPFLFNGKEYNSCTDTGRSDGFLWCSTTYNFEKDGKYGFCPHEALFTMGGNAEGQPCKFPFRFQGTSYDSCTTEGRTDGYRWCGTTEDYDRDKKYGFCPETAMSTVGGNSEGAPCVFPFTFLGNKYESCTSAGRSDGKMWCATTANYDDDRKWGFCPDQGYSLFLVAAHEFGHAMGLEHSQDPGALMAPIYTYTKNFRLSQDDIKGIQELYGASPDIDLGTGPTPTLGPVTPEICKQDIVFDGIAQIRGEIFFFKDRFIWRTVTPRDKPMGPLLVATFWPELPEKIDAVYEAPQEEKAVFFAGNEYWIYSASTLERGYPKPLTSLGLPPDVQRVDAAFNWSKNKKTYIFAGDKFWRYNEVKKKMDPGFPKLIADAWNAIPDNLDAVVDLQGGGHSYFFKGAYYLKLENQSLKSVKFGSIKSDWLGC
Chain of Matrix metalloproteinase-9 (P14780 whole entry, the tested form may be a part): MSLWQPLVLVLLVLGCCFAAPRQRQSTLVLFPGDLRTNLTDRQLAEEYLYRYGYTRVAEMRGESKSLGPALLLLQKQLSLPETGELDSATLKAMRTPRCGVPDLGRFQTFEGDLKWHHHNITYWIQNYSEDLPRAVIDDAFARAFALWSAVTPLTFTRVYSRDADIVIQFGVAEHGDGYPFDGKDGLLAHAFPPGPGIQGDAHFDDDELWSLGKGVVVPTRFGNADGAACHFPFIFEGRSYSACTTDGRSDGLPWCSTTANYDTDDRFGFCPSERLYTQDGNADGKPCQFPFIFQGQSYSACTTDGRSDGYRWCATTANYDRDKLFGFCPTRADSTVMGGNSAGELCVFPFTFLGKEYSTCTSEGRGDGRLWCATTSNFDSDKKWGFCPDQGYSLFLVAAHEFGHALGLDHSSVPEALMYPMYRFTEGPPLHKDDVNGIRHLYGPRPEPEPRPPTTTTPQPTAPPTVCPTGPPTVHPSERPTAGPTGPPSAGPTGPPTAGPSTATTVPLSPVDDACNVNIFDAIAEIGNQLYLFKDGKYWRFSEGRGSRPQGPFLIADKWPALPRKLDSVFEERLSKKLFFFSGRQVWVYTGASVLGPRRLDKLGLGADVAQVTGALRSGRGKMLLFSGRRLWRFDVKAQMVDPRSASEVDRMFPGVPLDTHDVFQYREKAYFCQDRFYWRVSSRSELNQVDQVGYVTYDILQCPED
Chain of Stromelysin-1 (P08254 whole entry, the tested form may be a part): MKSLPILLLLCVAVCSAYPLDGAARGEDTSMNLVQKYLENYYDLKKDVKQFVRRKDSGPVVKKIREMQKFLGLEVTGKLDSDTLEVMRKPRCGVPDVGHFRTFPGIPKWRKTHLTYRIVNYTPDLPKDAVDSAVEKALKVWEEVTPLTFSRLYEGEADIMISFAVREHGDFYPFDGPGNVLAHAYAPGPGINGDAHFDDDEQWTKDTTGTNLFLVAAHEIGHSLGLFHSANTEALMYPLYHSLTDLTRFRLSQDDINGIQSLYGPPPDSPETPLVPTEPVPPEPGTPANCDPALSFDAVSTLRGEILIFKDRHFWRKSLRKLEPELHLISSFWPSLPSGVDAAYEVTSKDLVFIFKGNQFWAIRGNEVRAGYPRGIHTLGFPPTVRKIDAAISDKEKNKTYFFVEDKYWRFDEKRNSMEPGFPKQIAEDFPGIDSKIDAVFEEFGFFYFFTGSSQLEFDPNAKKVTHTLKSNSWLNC

SMILES	IC50 [1] [nM]	IC50 [2] [nM]	IC50 [3] [nM]	IC50 [5] [nM]	IC50 [6] [nM]	also measured
CCCCCCCCCCCCS(=O)(=O)NNC(=O)C[C@@H](CC(C)C)C(=O)N[C@@H](Cc1c[nH]c2ccccc12)C(=O)NC	9700	1400	980			
CNC(=O)[C@H](Cc1c[nH]c2ccccc12)NC(=O)[C@@H](CC(=O)NNc1ccc(Cl)c(Cl)c1)CC(C)C	1000	10000	5600			
CNC(=O)[C@H](Cc1c[nH]c2ccccc12)NC(=O)[C@@H](CC(=O)NNS(=O)(=O)c1ccc(Cl)cc1)CC(C)C	190	18	290			
CNC(=O)[C@H](Cc1c[nH]c2ccccc12)NC(=O)[C@@H](CC(=O)NNS(=O)(=O)c1c(C(C)C)cc(C(C)C)cc1C(C)C)CC(C)C	3100	100	4000			
CNC(=O)[C@H](Cc1c[nH]c2ccccc12)NC(=O)[C@@H](CC(=O)NNS(=O)(=O)c1ccc([N+](=O)[O-])cc1)CC(C)C	1500	310	490			
CNC(=O)[C@H](Cc1c[nH]c2ccccc12)NC(=O)[C@@H](CC(=O)NNS(=O)(=O)c1ccccc1[N+](=O)[O-])CC(C)C	1100	320	850			
CNC(=O)[C@H](Cc1c[nH]c2ccccc12)NC(=O)[C@@H](CC(=O)NNS(=O)(=O)c1ccc(N2C(=O)CCC2=O)cc1)CC(C)C	720	79	91	8.5	920	IC50 [4]: 110 nM
CNC(=O)[C@H](Cc1c[nH]c2ccccc12)NC(=O)[C@@H](CC(=O)NNc1ccc([N+](=O)[O-])cc1)CC(C)C	> 10000	10000	> 10000			
CNC(=O)[C@H](Cc1c[nH]c2ccccc12)NC(=O)[C@@H](CC(=O)NO)CC(C)C [ILOMASTAT]	5.2				26	
CNC(=O)[C@H](Cc1c[nH]c2ccccc12)NC(=O)[C@@H](CC(=O)NNc1ccc([N+](=O)[O-])cc1[N+](=O)[O-])CC(C)C	> 10000	10000	> 10000			
CNC(=O)[C@H](Cc1c[nH]c2ccccc12)NC(=O)[C@@H](CC(=O)NNc1ccc(OC)cc1)CC(C)C	> 10000	10000	330			
CCCCCCCCCCCCCCCCS(=O)(=O)NNC(=O)C[C@@H](CC(C)C)C(=O)N[C@@H](Cc1c[nH]c2ccccc12)C(=O)NC	5100	300	440			
CNC(=O)[C@H](Cc1c[nH]c2ccccc12)NC(=O)[C@@H](CC(=O)NNS(C)(=O)=O)CC(C)C	3700	740	5600			
CNC(=O)[C@H](Cc1c[nH]c2ccccc12)NC(=O)[C@@H](CC(=O)NNS(=O)(=O)c1ccc(C)cc1)CC(C)C	2600	24	250			Ratio IC50 [7]: 10
CNC(=O)[C@H](Cc1c[nH]c2ccccc12)NC(=O)[C@@H](CC(=O)NNS(=O)(=O)c1ccccc1N)CC(C)C	730	92	93			

The next lines start with results.

IC50 [1] [nM]	IC50 [2] [nM]	IC50 [3] [nM]	IC50 [5] [nM]	IC50 [6] [nM]	SMILES	also measured
	1810		2560	2540	CCCCCC/C=C(\CC(=O)NNS(=O)(=O)c1ccc(-c2ccc(Br)cc2)cc1)C(=O)N[C@@H](Cc1c[nH]c2ccccc12)C(=O)NC	Activity [1]: inactive
1240	247	350	18	53	CNC(=O)[C@H](Cc1c(-c2ccccc2)[nH]c2ccccc12)NC(=O)[C@@H](CC(=O)NNS(=O)(=O)c1ccc(-c2ccc(Br)cc2)cc1)CC(C)C	
105	310	1030	1250	3860	CNC(=O)[C@H](Cc1c[nH]c2ccccc12)NC(=O)/C(=C/CCc1ccccc1)CC(=O)NNS(=O)(=O)c1ccc(-c2ccc(Br)cc2)cc1	
2800	45	110			CNC(=O)[C@H](Cc1c[nH]c2ccccc12)NC(=O)[C@@H](CC(=O)NNS(=O)(=O)c1ccc(Oc2ccccc2)cc1)CC(C)C	
	65	1080	827	463	CNC(=O)[C@H](Cc1c(-c2ccccc2)[nH]c2ccccc12)NC(=O)/C(=C/CCc1ccccc1)CC(=O)NNS(=O)(=O)c1ccc(-c2ccc(Br)cc2)cc1	Activity [1]: inactive
3780	1270	2040	732	174	CCCCCC/C=C(\CC(=O)NNS(=O)(=O)c1ccc(-c2ccc(Br)cc2)cc1)C(=O)N[C@@H](Cc1c(-c2ccccc2)[nH]c2ccccc12)C(=O)NC	
10000	37	150	11	1400	CNC(=O)[C@H](Cc1c[nH]c2ccccc12)NC(=O)[C@@H](CC(=O)NNS(=O)(=O)c1ccc2ccccc2c1)CC(C)C	IC50 [4]: 6150 nM
17000	9.8	30	3	1700	CNC(=O)[C@H](Cc1c[nH]c2ccccc12)NC(=O)[C@@H](CC(=O)NNS(=O)(=O)c1ccc(-c2ccc(Br)cc2)cc1)CC(C)C	Ki [1]: 1900 nM; Ki [2]: 8.5 nM; IC50 [4]: 475 nM; Ki [4]: 523 nM; Ki [5]: 3.6 nM; Ki [6]: 415 nM
